Experimental findings from ChEMBL document CHEMBL1938381, “Design, synthesis, and structure-activity relationship studies of conformationally restricted mutilin 14-carbamates” (2012) are described below.

Format in all cases: functional
For test [1], the system named is Staphylococcus aureus. As to the kind of experiment: Antibacterial activity against methicillin-susceptible Staphylococcus aureus by agar microdilution method. The method in brief: (§1)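 MIC by agar microdilution following NCCLS standard M7-A6 (2003), tested against clinical isolates: MRSA n = 6, MRSE n = 5, MSSA n = 5, MSSE n = 5; values given as a single MIC or a range across isolates.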

Test [2] relates to Staphylococcus epidermidis. As to the kind of experiment: Antibacterial activity against methicillin-resistant Staphylococcus epidermidis by agar microdilution method. In short, it runs like this: as §1
Test [3] deals with Staphylococcus epidermidis. As to the kind of experiment: Antibacterial activity against methicillin-susceptible Staphylococcus epidermidis by agar microdilution method. In short, it runs like this: as §1
Test [4] relates to Staphylococcus aureus. As to the kind of experiment: Antibacterial activity against methicillin-resistant Staphylococcus aureus by agar microdilution method. In short, it runs like this:
as §1

The subject of test [5] is Streptococcus pneumoniae. Description: Antibacterial activity against Streptococcus pneumoniae by agar microdilution method. The method in brief:
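MIC read by agar microdilution following NCCLS standard M7-A6 (2003), against a panel of 3 Streptococcus pneumoniae clinical isolates. Values in µg/mL, given as a range where the isolates differed.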

Values after ≈ are worked out from the molar mass of the structure shown.

A word on the MIC: it is the lowest concentration that inhibits growth of the organism. Read a high MIC as a less susceptible organism. With `C=C[C@]1(C)C[C@@H](OC(=O)N2CCc3cc(OCCN4CCCCC4)ccc3C2=O)[C@]2(C)[C@H](C)CC[C@]3(CCC(=O)[C@H]32)[C@@H](C)[C@@H]1O`, the MIC in test [1] was found to be 0.5 µg/mL (≈ 0.805 µM); in test [2], 1 µg/mL (≈ 1.61 µM); in test [3], 0.5 µg/mL (≈ 0.805 µM); in test [4] it was 0.5 µg/mL (≈ 0.805 µM); in test [5], 1 µg/mL (≈ 1.61 µM).

Regarding `C=C[C@]1(C)C[C@@H](OC(=O)N2CCc3ccc(N)cc3C2=O)[C@]2(C)[C@H](C)CC[C@]3(CCC(=O)[C@H]32)[C@@H](C)[C@@H]1O`, the MIC in test [1], in test [2], in test [3], in test [4] and in test [5] was 0.0625 µg/mL (≈ 0.123 µM) each time.

Take `C=C[C@]1(C)C[C@@H](OC(=O)N2CCc3cc(OCCCN4CCOCC4)ccc3C2=O)[C@]2(C)[C@H](C)CC[C@]3(CCC(=O)[C@H]32)[C@@H](C)[C@@H]1O`: the minimum inhibitory concentration (MIC) in test [1], in test [2], in test [3], in test [4] and in test [5] was 0.5 µg/mL (≈ 0.785 µM) each time.

Take `C=C[C@]1(C)C[C@@H](OC(=O)N2CCc3cc(OCCCCN4CCOCC4)ccc3C2=O)[C@]2(C)[C@H](C)CC[C@]3(CCC(=O)[C@H]32)[C@@H](C)[C@@H]1O`: the minimal inhibitory concentration (MIC) in test [1], in test [2], in test [3], in test [4] and in test [5] was 0.5 µg/mL (≈ 0.768 µM) throughout.

For `C=C[C@]1(C)C[C@@H](OC(=O)N2CCc3ccccc3C2=O)[C@]2(C)[C@H](C)CC[C@]3(CCC(=O)[C@H]32)[C@@H](C)[C@@H]1O`, the minimal inhibitory concentration (MIC) in test [1], in test [2], in test [3], in test [4] and in test [5] was 0.25 µg/mL (≈ 0.506 µM) each time.

With `C=C[C@]1(C)C[C@@H](OC(=O)N2Cc3c(OC)cccc3C2=O)[C@]2(C)[C@H](C)CC[C@]3(CCC(=O)[C@H]32)[C@@H](C)[C@@H]1O`, the minimum inhibitory concentration (MIC) in test [1] is 2 µg/mL (≈ 3.92 µM); in test [2] it was 2 µg/mL (≈ 3.92 µM); in test [3] it was 2 µg/mL (≈ 3.92 µM); in test [4], 2 µg/mL (≈ 3.92 µM); in test [5] it was 4 µg/mL (≈ 7.85 µM).

In the case of `C=C[C@]1(C)C[C@@H](OC(=O)N2CCc3ccc([N+](=O)[O-])cc3C2=O)[C@]2(C)[C@H](C)CC[C@]3(CCC(=O)[C@H]32)[C@@H](C)[C@@H]1O`, the minimal inhibitory concentration (MIC) turned out to be 1 µg/mL (≈ 1.86 µM) in test [1]; 1 µg/mL (≈ 1.86 µM) in test [2]; 1 µg/mL (≈ 1.86 µM) in test [3]; 1 µg/mL (≈ 1.86 µM) in test [4]; 2 µg/mL (≈ 3.71 µM) in test [5].

For the compound `C=C[C@]1(C)C[C@@H](OC(=O)N2Cc3ccc(NC(=O)CCN4CCOCC4)cc3C2=O)[C@]2(C)[C@H](C)CC[C@]3(CCC(=O)[C@H]32)[C@@H](C)[C@@H]1O`, the MIC amounted to 0.5 µg/mL (≈ 0.786 µM) in test [1]; 0.25 µg/mL (≈ 0.393 µM) in test [2]; 0.25 µg/mL (≈ 0.393 µM) in test [3]; 0.5 µg/mL (≈ 0.786 µM) in test [4]; 0.5 µg/mL (≈ 0.786 µM) in test [5].

On to `C=C[C@]1(C)C[C@@H](OC(=O)N2Cc3ccc(NC(=O)CN4CCOCC4)cc3C2=O)[C@]2(C)[C@H](C)CC[C@]3(CCC(=O)[C@H]32)[C@@H](C)[C@@H]1O`, for which the MIC in test [1] came out at 0.5 µg/mL (≈ 0.804 µM); in test [2], 1 µg/mL (≈ 1.61 µM); in test [3], 0.5 µg/mL (≈ 0.804 µM); in test [4], 0.5 µg/mL (≈ 0.804 µM); in test [5], 1 µg/mL (≈ 1.61 µM).

For the compound `CC(=O)NC[C@H]1CN(c2ccc(N3CCOCC3)c(F)c2)C(=O)O1` [LINEZOLID], the MIC in test [1] and in test [3] was 0.5 µg/mL (≈ 1.48 µM) each time.

Regarding `C=C[C@]1(C)C[C@@H](OC(=O)N2Cc3c(N)cccc3C2=O)[C@]2(C)[C@H](C)CC[C@]3(CCC(=O)[C@H]32)[C@@H](C)[C@@H]1O`, the MIC in test [1], in test [2], in test [3], in test [4] and in test [5] was 0.0625 µg/mL (≈ 0.126 µM) throughout.

Consider `C=C[C@]1(C)C[C@@H](OC(=O)N2Cc3cc(N4CCOCC4)ccc3C2=O)[C@]2(C)[C@H](C)CC[C@]3(CCC(=O)[C@H]32)[C@@H](C)[C@@H]1O`, for which the minimal inhibitory concentration (MIC) in test [1], in test [2], in test [3], in test [4] and in test [5] was 0.5 µg/mL (≈ 0.885 µM) each time.

Turning to `C=C[C@]1(C)C[C@@H](OC(=O)N2Cc3ccc(NC(=O)CN4CCN(C)CC4)cc3C2=O)[C@]2(C)[C@H](C)CC[C@]3(CCC(=O)[C@H]32)[C@@H](C)[C@@H]1O`, the MIC in test [1], in test [2], in test [3], in test [4] and in test [5] was 0.5 µg/mL (≈ 0.788 µM) throughout.

For `C=C[C@]1(C)C[C@@H](OC(=O)N2CCc3cc(OCCCN4CCN(C)CC4)ccc3C2=O)[C@]2(C)[C@H](C)CC[C@]3(CCC(=O)[C@H]32)[C@@H](C)[C@@H]1O`, the minimum inhibitory concentration (MIC) in test [1], in test [2], in test [3], in test [4] and in test [5] was 0.5 µg/mL (≈ 0.769 µM) each time.

As for `C=C[C@]1(C)C[C@@H](OC(=O)N2Cc3ccc(NC(=O)CCN4CCN(CCO)CC4)cc3C2=O)[C@]2(C)[C@H](C)CC[C@]3(CCC(=O)[C@H]32)[C@@H](C)[C@@H]1O`, the MIC in test [1] stood at 2 µg/mL (≈ 2.95 µM); in test [2], 2 µg/mL (≈ 2.95 µM); in test [3], 2 µg/mL (≈ 2.95 µM); in test [4] it was 2 µg/mL (≈ 2.95 µM); in test [5], 4 µg/mL (≈ 5.89 µM).

For `C=C[C@]1(C)C[C@@H](OC(=O)N2Cc3ccc(N)cc3C2=O)[C@]2(C)[C@H](C)CC[C@]3(CCC(=O)[C@H]32)[C@@H](C)[C@@H]1O`, the minimum inhibitory concentration (MIC) in test [1], in test [2], in test [3], in test [4] and in test [5] was 0.0625 µg/mL (≈ 0.126 µM) each time.

On to `C=C[C@]1(C)C[C@@H](OC(=O)N2CCc3cc(OCCCN4CCCCC4)ccc3C2=O)[C@]2(C)[C@H](C)CC[C@]3(CCC(=O)[C@H]32)[C@@H](C)[C@@H]1O`, for which the MIC in test [1], in test [2], in test [3], in test [4] and in test [5] was 0.5 µg/mL (≈ 0.788 µM) in each case.

For the compound `C=C[C@]1(C)C[C@@H](OC(=O)N2Cc3ccc(NC(=O)CCN4CCN(C)CC4)cc3C2=O)[C@]2(C)[C@H](C)CC[C@]3(CCC(=O)[C@H]32)[C@@H](C)[C@@H]1O`, the MIC in test [1], in test [2], in test [3], in test [4] and in test [5] was 0.5 µg/mL (≈ 0.771 µM) in each case.

Turning to `C=C[C@]1(C)C[C@@H](OC(=O)N2CCc3cc(OC)ccc3C2=O)[C@]2(C)[C@H](C)CC[C@]3(CCC(=O)[C@H]32)[C@@H](C)[C@@H]1O`, the MIC in test [1] worked out at 1 µg/mL (≈ 1.91 µM); in test [2] it was 0.5 µg/mL (≈ 0.955 µM); in test [3], 1 µg/mL (≈ 1.91 µM); in test [4], 2 µg/mL (≈ 3.82 µM); in test [5] it was 2 µg/mL (≈ 3.82 µM).

As for `C=C[C@]1(C)C[C@@H](OC(=O)N2Cc3ccc(NC(=O)[C@H](C)N)cc3C2=O)[C@]2(C)[C@H](C)CC[C@]3(CCC(=O)[C@H]32)[C@@H](C)[C@@H]1O.Cl`, the MIC in test [1], in test [2], in test [3], in test [4] and in test [5] was 0.5 µg/mL in each case.

Take `C=C[C@]1(C)C[C@@H](OC(=O)N2Cc3c(NC(=O)[C@@H](N)C(C)C)cccc3C2=O)[C@]2(C)[C@H](C)CC[C@]3(CCC(=O)[C@H]32)[C@@H](C)[C@@H]1O.Cl`: the MIC in test [1], in test [2], in test [3], in test [4] and in test [5] was 0.5 µg/mL throughout.

For the compound `C=C[C@]1(C)C[C@@H](OC(=O)N2Cc3ccc([N+](=O)[O-])cc3C2=O)[C@]2(C)[C@H](C)CC[C@]3(CCC(=O)[C@H]32)[C@@H](C)[C@@H]1O`, the MIC in test [1], in test [2], in test [3], in test [4] and in test [5] was 0.5 µg/mL (≈ 0.953 µM) each time.

Regarding `C=C[C@]1(C)C[C@@H](OC(=O)N2CCc3cc(OCCN4CCOCC4)ccc3C2=O)[C@]2(C)[C@H](C)CC[C@]3(CCC(=O)[C@H]32)[C@@H](C)[C@@H]1O`, the minimal inhibitory concentration (MIC) in test [1], in test [2], in test [3], in test [4] and in test [5] was 0.5 µg/mL (≈ 0.803 µM) each time.

As to `C=C[C@]1(C)C[C@@H](OC(=O)N2Cc3cc(NC(=O)C(F)(F)F)ccc3C2=O)[C@]2(C)[C@H](C)CC[C@]3(CCC(=O)[C@H]32)[C@@H](C)[C@@H]1O`, the MIC in test [1] was 2 µg/mL (≈ 3.39 µM); in test [2] it was 2 µg/mL (≈ 3.39 µM); in test [3] it was 2 µg/mL (≈ 3.39 µM); in test [4], 2 µg/mL (≈ 3.39 µM); in test [5], 4 µg/mL (≈ 6.77 µM).

With `C=C[C@]1(C)C[C@@H](OC(=O)N2Cc3c(cccc3[N+](=O)[O-])C2=O)[C@]2(C)[C@H](C)CC[C@]3(CCC(=O)[C@H]32)[C@@H](C)[C@@H]1O`, the minimum inhibitory concentration (MIC) in test [1], in test [2], in test [3], in test [4] and in test [5] was 0.5 µg/mL (≈ 0.953 µM) each time.

`C=C[C@]1(C)C[C@@H](OC(=O)N2Cc3ccc(NC(=O)CN4CCN(CCO)CC4)cc3C2=O)[C@]2(C)[C@H](C)CC[C@]3(CCC(=O)[C@H]32)[C@@H](C)[C@@H]1O`: the minimal inhibitory concentration (MIC) in test [1] was found to be 0.5 µg/mL (≈ 0.752 µM); in test [2] it was 0.25 µg/mL (≈ 0.376 µM); in test [3], 0.25 µg/mL (≈ 0.376 µM); in test [4], 0.5 µg/mL (≈ 0.752 µM); in test [5], 0.5 µg/mL (≈ 0.752 µM).

For the compound `C=C[C@]1(C)C[C@@H](OC(=O)N2CCc3cc(OCCN4CCN(C)CC4)ccc3C2=O)[C@]2(C)[C@H](C)CC[C@]3(CCC(=O)[C@H]32)[C@@H](C)[C@@H]1O`, the MIC in test [1], in test [2], in test [3], in test [4] and in test [5] was 0.5 µg/mL (≈ 0.786 µM) in each case.

The compound `C=C[C@]1(C)C[C@@H](OC(=O)NC(=O)c2ccc(OC)cc2)[C@]2(C)[C@H](C)CC[C@]3(CCC(=O)[C@H]32)[C@@H](C)[C@@H]1O` registered an MIC in test [5] of 0.0625 µg/mL (≈ 0.126 µM).
